High-throughput results deposited in PubChem by several laboratories.
VLA-4 inh = inhibition in a human VLA-4 binding assay; P13612; VLA-4 expressing cells, ligand binding flow cytometry; inhibition, % (about 7 µM as worked out from the volumes in the protocol); actives 0.2% (n = 330,000); in the data active = inhibition above about 50%
DAGLB inh = diacylglycerol lipase beta (human) inhibition; actives 0.059% (n = 340,000); HEK293T DAGLB membrane lysate, EnzChek fluorogenic substrate; inhibition, % at 5.17 µM; Q8NCG7; in the data active = inhibition above about 34%;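 note: 0% = enzyme with vehicle and 100% = wells lacking enzyme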
Target sequence (Q8NCG7 whole entry, looked up): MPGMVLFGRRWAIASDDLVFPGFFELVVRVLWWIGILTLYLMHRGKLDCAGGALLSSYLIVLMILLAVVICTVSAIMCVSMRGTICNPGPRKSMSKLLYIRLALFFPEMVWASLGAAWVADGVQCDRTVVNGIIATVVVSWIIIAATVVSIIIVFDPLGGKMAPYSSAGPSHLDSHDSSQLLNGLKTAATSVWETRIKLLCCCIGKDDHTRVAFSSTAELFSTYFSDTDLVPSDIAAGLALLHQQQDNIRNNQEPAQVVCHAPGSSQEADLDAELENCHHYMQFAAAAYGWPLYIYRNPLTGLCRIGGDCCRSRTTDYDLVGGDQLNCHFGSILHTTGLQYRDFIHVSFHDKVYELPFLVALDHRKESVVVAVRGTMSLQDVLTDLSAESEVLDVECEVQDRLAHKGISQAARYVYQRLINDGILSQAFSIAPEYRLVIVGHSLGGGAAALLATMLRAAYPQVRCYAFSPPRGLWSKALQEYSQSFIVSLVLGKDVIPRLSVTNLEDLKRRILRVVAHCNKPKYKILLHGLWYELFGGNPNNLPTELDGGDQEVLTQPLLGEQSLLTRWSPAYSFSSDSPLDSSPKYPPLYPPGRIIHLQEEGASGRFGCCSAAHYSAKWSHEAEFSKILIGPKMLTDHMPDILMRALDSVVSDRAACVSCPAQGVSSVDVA
FGF22 binding = FGF22 (human) thermal shift binding; actives 1.5% (n = 340,000); Q9HCT0; AID 651658; activity (Tm shift, normalised), % at 9.99 µM; recombinant FGF22 thermal shift, SYPRO orange fluorescence; percent of sucrose octasulfate shift, DMSO zero;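 active = mean Tm shift, scaled 0 neutral to 100 positive control, at about 1.3% or above, every replicate too, limit read from the data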
Granule exo inh = lytic granule exocytosis inhibition; TALL-104 LAMP-1 surface exposure, flow cytometry; cells stimulated with thapsigargin and PMA; inhibition, % at 10 µM; actives 0.66% (n = 360,000);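 active = inhibition above about 55%, limit read from the data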
ABCB6 inh 2 = inhibitors of human ABC transporter ABCB6; actives 0.19% (n = 360,000); K562-ABCB6 porphyrin accumulation, flow cytometry, 1 h; hits give low values; Q9NP58; fluorescence ratio to DMSO, % at 10 µM;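 active = fluorescence ratio to DMSO below 75%, the collection mean minus 3 SD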;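 note: signal is porphyrin accumulated inside mitochondria; 100% equals median channel fluorescence of DMSO control wells; lower ratio means ABCB6 inhibition with less porphyrin fluorescence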
MT1-MMP act inh = MT1-MMP (human) activation inhibition. P50281. HT1080 RFP-PRO-GFP cells, GFP/RFP ratio fluorescence, overnight; percent of plate control window, DMSO zero. GFP/RFP ratio change, % at 20 µM. actives 0.061% (n = 360,000). AID 651647;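 active = GFP/RFP ratio change of at least 30% with cell ATP level not reduced by more than half and red fluorescence within 50% of control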
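Material: RFP-PRO-GFP reporter HT1080 cells. Dosing: single-point 20 µM compound, 1% DMSO. Controls: DMSO and RFP-L50D-GFP cell wells. Timing: cells overnight before dosing, compound overnight, 37 °C, 5% CO2. Measure: GFP/RFP fluorescence ratio.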
Granule exo CP1 = lytic granule exocytosis inhibition; TALL-104 cells, LAMP-1 externalization, flow cytometry; stimulated with PMA plus thapsigargin; actives 11% (n = 1,500); shares compounds with Granule exo inh; inhibition, % at 10 µM; in the data active = inhibition above about 60%;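 note: 0% = stimulated vehicle wells and 100% = unstimulated wells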
* marks the source's active call; other numbers are inactive results. Hits are enriched below; roughly 2% of the tested compounds scored in any of these assays.

What do the screens show for `CCOC(=O)C1(Cc2ccccc2)CCN(Cc2cc(OC)c3c(c2)OCO3)CC1`?
VLA-4 inh: 7; DAGLB inh: -4; FGF22 binding: 0; Granule exo inh: 60*; ABCB6 inh 2: 103; MT1-MMP act inh: -4; Granule exo CP1: -4

What do the screens show for `Cc1noc(C)c1NC(=O)N(C)C[C@@H]1Oc2ccc(NS(=O)(=O)c3cn(C)cn3)cc2C(=O)N([C@H](C)CO)C[C@@H]1C`?
FGF22 binding: 0

Results for CC(C)(C)S(=O)N1Cc2cc(C(=O)N[C@@H]3CCN(Cc4ccccc4)C3)nc(-c3cccc(-c4cc5ccccc5o4)c3)c2[C@@H]1CCO (stereo not given in full) ?
FGF22 binding: 0; Granule exo inh: 63*; ABCB6 inh 2: 91; MT1-MMP act inh: -6; Granule exo CP1: 19

What do the screens show for `CCOc1ccc2c(c1)nc(SCC(=O)c1ccc(Br)s1)n2C`?
VLA-4 inh: 2; DAGLB inh: 1; Granule exo inh: 103*; ABCB6 inh 2: 92; MT1-MMP act inh: -11; Granule exo CP1: -5

How did O=C(Nc1ccc(-c2cn3ccccc3n2)cc1)c1cccs1 do in these assays?
VLA-4 inh: 26; DAGLB inh: -2; FGF22 binding: 0; Granule exo inh: 72*; ABCB6 inh 2: 100; MT1-MMP act inh: 1; Granule exo CP1: 48

Results for CC(C)(C)C1CCC(=O)N(CCOc2ccccc2)CC1 (stereo not given) ?
VLA-4 inh: 2; DAGLB inh: -6; FGF22 binding: 0; Granule exo inh: 67*; ABCB6 inh 2: 100; MT1-MMP act inh: -2; Granule exo CP1: -13

Results for C[C@@H]1CN([C@@H](C)CO)C(=O)Cc2cc(NC(=O)Nc3ccccc3)ccc2O[C@@H]1CN(C)C(=O)Nc1ccccc1 ?
FGF22 binding: 1

Results for Cc1noc(C)c1NC(=O)Nc1ccc2c(c1)C(=O)N([C@H](C)CO)C[C@H](C)[C@H](CN(C)S(=O)(=O)c1ccc(Cl)cc1)O2 ?
FGF22 binding: 0

Results for O=C(CN1CCOCC1)N1CCCCN2[C@H](CO)[C@H](c3ccc(C#Cc4ccccc4F)cc3)[C@H]2C1 ?
FGF22 binding: -1

How did CCCCN(Cc1ccccc1)C1CCN(Cc2ccccc2)CC1 do in these assays?
VLA-4 inh: 0; DAGLB inh: -1; FGF22 binding: 0; Granule exo inh: 68*; ABCB6 inh 2: 101; MT1-MMP act inh: 3; Granule exo CP1: -12

What do the screens show for `C[C@H]1CN([C@@H](C)CO)C(=O)c2cc(NC(=O)Nc3cccc4ccccc34)ccc2O[C@@H]1CN(C)CC1CCCCC1`?
FGF22 binding: 0

How did CCCCC[C@@H](C)N1C[C@@H](COCc2ccccc2)Oc2cc(N3CC[C@@H](N(C)C)C3)ccc2S1(=O)=O do in these assays?
FGF22 binding: -1; Granule exo inh: 58*; ABCB6 inh 2: 96; MT1-MMP act inh: 7; Granule exo CP1: 68*

What do the screens show for `O=C(CSc1ccc(Cl)cc1)NC(=O)c1ccccc1`?
VLA-4 inh: 2; DAGLB inh: -6; FGF22 binding: 0; Granule exo inh: -2; ABCB6 inh 2: 99; MT1-MMP act inh: -3

How did COCCn1c(SCc2cccc(F)c2)nc2cc(C(=O)OC)ccc2c1=O do in these assays?
VLA-4 inh: 14; DAGLB inh: -6; FGF22 binding: 0; Granule exo inh: 75*; ABCB6 inh 2: 99; MT1-MMP act inh: -1; Granule exo CP1: -12

What do the screens show for `CCOC(=O)c1c(CSc2cccs2)n(C)c2cc(Br)c(O)c(CN(C)C)c12`?
VLA-4 inh: 3; DAGLB inh: -2; FGF22 binding: -2; Granule exo inh: 90*; ABCB6 inh 2: 93; MT1-MMP act inh: -3; Granule exo CP1: 15

What do the screens show for `COc1ccccc1NC(=O)CSC1=NC(=O)C(NC(C)=O)C(=O)N1` (stereo not given)?
VLA-4 inh: -5; DAGLB inh: 1; Granule exo inh: -5; ABCB6 inh 2: 105; MT1-MMP act inh: 1

Results for C[C@@H]1CN([C@@H](C)CO)C(=O)Cc2cc(NC(=O)CCC(F)(F)F)ccc2O[C@@H]1CN(C)Cc1ccc(C(=O)O)cc1 ?
FGF22 binding: 0

Results for O=Nc1nc2ncccn2c1-c1ccccc1 ?
DAGLB inh: -1; FGF22 binding: 0; Granule exo inh: 6; ABCB6 inh 2: 93; MT1-MMP act inh: -1

How did OCCN1CCN(c2cc(-c3ccc4ccccc4c3)nc3ccnn23)CC1 do in these assays?
FGF22 binding: 0; Granule exo inh: 59*; ABCB6 inh 2: 100; MT1-MMP act inh: -1; Granule exo CP1: -12

Results for CCn1c2ccc(C)cc2c2nnc(SCCN3CCCCC3)nc21 ?
VLA-4 inh: 18; DAGLB inh: 0; FGF22 binding: 0; Granule exo inh: 97*; ABCB6 inh 2: 90; MT1-MMP act inh: -4; Granule exo CP1: -3

What do the screens show for `Cc1ccc(C(=O)c2c(C)oc3c2C(=O)C(=O)c2ccccc2-3)cc1`?
VLA-4 inh: 10; DAGLB inh: -1; Granule exo inh: 103*; ABCB6 inh 2: 102; MT1-MMP act inh: 5; Granule exo CP1: 42

Results for CC(=O)c1c(C)oc2c1cc(O)c1ccccc12 ?
VLA-4 inh: 2; DAGLB inh: 2; FGF22 binding: 0; Granule exo inh: 89*; ABCB6 inh 2: 96; MT1-MMP act inh: 2; Granule exo CP1: -13

Results for CCOC(=O)c1c2c(n(Cc3ccccc3)c1C)C(=O)C(=O)c1ccccc1-2 ?
DAGLB inh: 18; FGF22 binding: 0; Granule exo inh: 99*; ABCB6 inh 2: 95; MT1-MMP act inh: -15; Granule exo CP1: 50

What do the screens show for `COC(=O)c1ccc(N2CCCCC2)c(NC(=O)c2ccco2)c1`?
VLA-4 inh: 4; DAGLB inh: -5; FGF22 binding: 0; Granule exo inh: 93*; ABCB6 inh 2: 100; MT1-MMP act inh: -3; Granule exo CP1: -4

Results for Cc1cc(C(=O)NNC(=O)c2ccc(Cl)cc2)c2ccccc2n1 ?
VLA-4 inh: 10; DAGLB inh: -3; FGF22 binding: 0; Granule exo inh: 5; ABCB6 inh 2: 86; MT1-MMP act inh: 1

How did O=C(N/N=C/c1c[nH]c2ccccc12)c1ccc([N+](=O)[O-])cc1Cl do in these assays?
VLA-4 inh: 0; DAGLB inh: 6; Granule exo inh: -10; ABCB6 inh 2: 104; MT1-MMP act inh: 4
